Data reported in ChEMBL document CHEMBL3232894, “Discovery of AMG 925, a FLT3 and CDK4 dual kinase inhibitor with preferential affinity for the activated state of FLT3” (J Med Chem, 2014).
Activity calls are given as the source filed them. The calls are words filed in the database; no cut-off is given here.

Key:
[1] = Clearance in iv dosed dog; format: ADME, organism-based, Canis lupus familiaris; settings: in vivo
Method in brief: (§1)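 Intravenous and oral (gavage, solution) PK in rat, dog and cynomolgus monkey. The rat vehicle for both routes was water/acetate/tween at pH 4, 96/3/1 (v/v/v). Dog and monkey iv doses used 40% PG aqueous solution at pH 2, and their oral doses used 20% captisol aqueous solution.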

[2] = target: T1, Receptor-type tyrosine-protein kinase FLT3 (Homo sapiens, UniProt P36888, ITD); experiment: Inhibition of FLT3 ITD mutant in human MOLM13 cells assessed as inhibition of STAT5 phosphorylation at Tyr694 after 24 hrs; format: cell-based, MOLM-13
[3] = target: Receptor-type tyrosine-protein kinase FLT3 (Homo sapiens, UniProt P36888, D835H); experiment: Binding affinity to FLT3 D835H mutant (unknown origin)
MOLM-13 [4] = experiment: cells; settings: Homo sapiens
[5] = target: Receptor-type tyrosine-protein kinase FLT3 (Homo sapiens, UniProt P36888, N841I); experiment: Binding affinity to FLT3 N841I mutant (unknown origin)
[6] = Oral bioavailability in cynomolgus monkey; format: ADME, organism-based, Macaca fascicularis; settings: in vivo; method in brief: as §1
[7] = Clearance in iv dosed cynomolgus monkey; format: ADME, organism-based, Macaca fascicularis; settings: in vivo; method in brief: as §1
MOLM-13 [8] = experiment: Induction of apoptosis in human MOLM13 cells harboring FLT3 ITD mutant at 1 uM after 48 hrs by Annexin V/Sytox Green staining based flow cytometry; format: functional
Method in brief: (§2)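 MOLM13, sorafenib-resistant MOLM13 and U937 cells were each exposed to compound at 1 μM for 48 h. Cells were then stained with Annexin V/Sytox Green and analysed by flow cytometry. Readout is apoptotic cells as a percentage of all cells analysed.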

[9] = Elimination half-life in iv dosed cynomolgus monkey; format: ADME, organism-based, Macaca fascicularis; settings: in vivo, read-out: beta t1/2 (converted); method in brief: as §1
[10] = Clearance in iv dosed rat; format: ADME, organism-based; settings: in vivo; method in brief: as §1
COLO 205 = experiment: Antiproliferative activity against Rb-positive human COLO205 cells assessed as incorporation of [14C]thymidine into DNA after 72 hrs by beta-plate counting analysis
[11] = Antiproliferative activity against Rb-negative human MDA-MB-436 cells assessed as incorporation of [3H]thymidine into DNA after 72 hrs by beta-plate counting analysis; format: functional
[12] = Elimination half-life in iv dosed rat; format: ADME, organism-based; settings: in vivo, read-out: beta t1/2 (converted); method in brief: as §1
U-937 = experiment: Induction of apoptosis in human U937 cells harboring wild type FLT3 at 1 uM after 48 hrs by Annexin V/Sytox Green staining based flow cytometry; format: functional; method in brief: as §2
[13] = Volume of distribution at steady state in iv dosed dog; format: ADME, organism-based, Canis lupus familiaris; settings: in vivo, read-out: Vdss; method in brief: as §1
[14] = Volume of distribution at steady state in iv dosed rat; format: ADME, organism-based; settings: in vivo, read-out: Vdss; method in brief: as §1
[15] = target: Cyclin-dependent kinase 4/cyclin D1 (Homo sapiens, UniProt P11802); experiment: Inhibition of CDK4/cyclin D1 (unknown origin) using Rb as substrate after 60 mins by scintillation counting analysis in presence of [r-33P]ATP; format: protein-complex assay
Chain of Cyclin-dependent kinase 4/cyclin D1 (P11802 whole entry): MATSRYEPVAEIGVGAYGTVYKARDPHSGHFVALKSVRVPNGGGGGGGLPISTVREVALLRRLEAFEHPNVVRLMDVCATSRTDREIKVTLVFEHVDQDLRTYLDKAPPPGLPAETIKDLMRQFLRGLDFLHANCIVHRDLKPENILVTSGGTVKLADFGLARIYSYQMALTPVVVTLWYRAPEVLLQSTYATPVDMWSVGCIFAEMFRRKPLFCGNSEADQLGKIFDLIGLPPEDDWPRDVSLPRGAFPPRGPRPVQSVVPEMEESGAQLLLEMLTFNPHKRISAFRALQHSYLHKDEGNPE
Chain of Cyclin-dependent kinase 4/cyclin D1 (P24385 whole entry, further chain): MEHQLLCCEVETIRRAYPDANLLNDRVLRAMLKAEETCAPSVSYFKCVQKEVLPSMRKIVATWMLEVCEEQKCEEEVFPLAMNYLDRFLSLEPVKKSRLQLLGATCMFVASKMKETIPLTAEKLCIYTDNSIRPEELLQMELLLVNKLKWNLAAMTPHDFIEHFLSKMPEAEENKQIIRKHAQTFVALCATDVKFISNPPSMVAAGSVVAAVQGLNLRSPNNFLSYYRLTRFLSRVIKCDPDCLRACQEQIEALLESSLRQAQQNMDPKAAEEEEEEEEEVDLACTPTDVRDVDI

Tumour = experiment: Decrease in Rb phosphorylation at Ser780 in tumor of CrTac:NCR-Foxn1nu (NCR) nude mouse xenografted with human MOLM13 cells at 50 to 150 mg/kg, po after 3 to 24 hrs; format: functional, organism-based; settings: Neoplasm, MOLM-13
Method in brief: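 MOLM13 tumor-bearing mice received a single oral dose of 50, 75 or 150 mg/kg. Tumors were harvested at 3, 6 and 24 h, and lysates were assayed for pSTAT5 and pRb. Unbound plasma levels were measured at the same time points. Results are mean ± SEM, n = 3 per group and n = 6 for vehicle.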

Mus musculus = experiment: Toxicity in po dosed CrTac:NCR-Foxn1nu (NCR) nude mouse xenografted with human MOLM13 cells administered qd for 8 days; format: organism-based, MOLM-13; settings: in vivo, 192 h
Method in brief: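 Body weight tracked throughout the 8-day once-daily oral study in NCR nude mice carrying MOLM13 xenografts. Doses were 25, 50, 75 and 150 mg/kg, with a vehicle control.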

[16] = target: T1, Receptor-type tyrosine-protein kinase FLT3; experiment: Binding affinity to FLT3 ITD mutant (unknown origin)
[17] = target: T2, Receptor-type tyrosine-protein kinase FLT3 (Homo sapiens, UniProt P36888); experiment: Binding affinity to wild type FLT3 (unknown origin)
T2 sequence (P36888 whole entry): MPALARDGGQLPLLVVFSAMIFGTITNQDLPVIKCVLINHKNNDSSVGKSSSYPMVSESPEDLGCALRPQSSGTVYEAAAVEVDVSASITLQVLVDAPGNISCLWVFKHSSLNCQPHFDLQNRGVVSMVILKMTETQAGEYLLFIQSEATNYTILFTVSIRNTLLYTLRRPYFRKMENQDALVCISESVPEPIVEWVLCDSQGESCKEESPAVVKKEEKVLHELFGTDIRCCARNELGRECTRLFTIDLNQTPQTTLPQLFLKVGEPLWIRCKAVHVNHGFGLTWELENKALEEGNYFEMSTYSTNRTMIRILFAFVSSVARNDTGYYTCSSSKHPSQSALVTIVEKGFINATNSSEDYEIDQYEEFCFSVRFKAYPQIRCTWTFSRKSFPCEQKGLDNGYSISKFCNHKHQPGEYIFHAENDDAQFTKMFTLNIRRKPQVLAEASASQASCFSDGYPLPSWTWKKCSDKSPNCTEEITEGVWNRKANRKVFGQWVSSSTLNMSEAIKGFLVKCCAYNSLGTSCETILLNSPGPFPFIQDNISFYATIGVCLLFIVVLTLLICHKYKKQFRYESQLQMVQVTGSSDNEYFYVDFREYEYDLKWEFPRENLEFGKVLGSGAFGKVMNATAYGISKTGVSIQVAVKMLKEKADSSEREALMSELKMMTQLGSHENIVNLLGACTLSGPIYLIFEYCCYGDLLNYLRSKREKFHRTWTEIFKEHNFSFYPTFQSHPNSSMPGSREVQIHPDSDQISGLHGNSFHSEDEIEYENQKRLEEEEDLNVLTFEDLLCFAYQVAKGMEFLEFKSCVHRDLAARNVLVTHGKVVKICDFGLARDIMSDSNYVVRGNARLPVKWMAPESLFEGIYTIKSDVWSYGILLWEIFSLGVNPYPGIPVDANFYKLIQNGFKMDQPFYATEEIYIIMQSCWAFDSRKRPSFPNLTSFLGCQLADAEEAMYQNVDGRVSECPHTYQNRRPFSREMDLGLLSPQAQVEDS

MOLM-13 [18] = experiment: Antiproliferative activity against human MOLM13 cells harboring FLT3 ITD mutant assessed as incorporation of [3H]thymidine into DNA after […] by beta-plate counting analysis; format: functional, cell-based
[19] = target: T2, Receptor-type tyrosine-protein kinase FLT3; experiment: Inhibition of GST-fused human FLT3 cytoplasmic domain (amino acids 564 to 993) using Ulight-JAK1 as substrate after 1 hr by TR-FRET assay
MOLM-13 [20] = experiment: Antitumor activity against human MOLM13 cells xenografted in CrTac:NCR-Foxn1nu (NCR) nude mouse assessed as tumor growth inhibition at 150 mg/kg, po administered qd for 8 days; format: functional; settings: MOLM-13, 192 h, read-out: TGI
Method in brief: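 Oral dosing once daily, day 5 to day 13, in NCR nude mice bearing established subcutaneous human MOLM13 AML xenografts, at 25, 50, 75 and 150 mg/kg against a vehicle group. Tumor growth inhibition read on day 14. AUC comes from terminal PK on plasma collected after the final dose.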

[21] = Oral bioavailability in dog; format: ADME, organism-based, Canis lupus familiaris; settings: in vivo; method in brief: as §1

`C[C@H]1CC[C@H](n2c3cnccc3c3cnc(Nc4ccc5c(n4)CCN(C(=O)CO)C5)nc32)CC1` showed a clearance [1] of 23.5 mL/min/kg, an IC50 [2] of 5 nM and a Kd [3] of 1 nM. It also gave an IC50 (MOLM-13 [4]) of 23 nM, a Kd [5] of 4 nM and a bioavailability [6] of 44%. The clearance [7] was 23.7 mL/min/kg, the Activity (MOLM-13 [8]) was 82.3% and the half-life [9] was 6.6 h. For the same compound, the clearance [10] was 6.5 mL/min/kg, the IC50 (COLO 205) was 55 nM and the IC50 [11] was 3830 nM. For the same compound, the half-life [12] was 5.5 h, the Activity (U-937) was 23.68% and the Vd [13] was 2.6 L/kg. For the same compound, the Vd [14] was 1.8 L/kg, the IC50 [15] was 3 nM and the inhibition (Tumour) was “Active”. The Activity (Mus musculus) was “Non-toxic”, the Kd [16] was 4 nM and the Kd [17] was 4 nM. It also gave an IC50 (MOLM-13 [18]) of 28 nM, an IC50 [19] of 1 nM and an inhibition in vivo at 150 mg/kg (MOLM-13 [20]) of 100%. For the same compound, the bioavailability [21] was 100%.
